# Activity calls are given as the source filed them. The rule behind the calls is not given here.
# Legend:
# Felis catus [1] = species: Felis catus; assay: In vitro inhibition of tissue swelling of Cerebrocortical slices from cat with addition of Sodium Bicarbonate (NaHCO3) and at a compound concentration of 1 X 10E-5 M; format: functional
# How it was run: (§1)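 Cat cerebral cortex slices (~150 mg, 0.5 mm) incubated aerobically 60 min at 37 °C in K+-rich (27 mM) Hepes-buffered saline-glucose with test compound as Na salt. HCO3- (NaHCO3 or TEAB) added from sidearm at 20 min to 10 mM final; HCO3- flasks gassed with 2.5% CO2/97.5% O2. Swelling by reweighing; Na+/K+ by flame photometry, Cl- by amperometric titration. Units: per g initial fresh weight; means ± SE, Student's t test.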
# Felis catus [2] = species: Felis catus; assay: In vitro inhibition of HCO3- stimulated swelling in cat cerebrocortical tissue slice; No inhibition occurred; format: functional; conditions: read-out: I 50; how it was run: as §1
# Pan troglodytes [3] = species: Pan troglodytes; assay: Relative salidiuretic efficacy was scored in chimpanzee; moderate; format: functional, organism-based; conditions: Urine
# Canis familiaris [4] = species: Canis familiaris; assay: Relative salidiuretic efficacy was scored in dog; weak; format: functional, organism-based; conditions: Canis lupus familiaris; Urine
# Felis catus [5] = species: Felis catus; assay: Evaluated for chloride ion content of Cerebrocortical slices in cat with addition of Sodium Bicarbonate (NaHCO3) and at a compound concentration of 1 X 10E-5 M; format: functional; how it was run: as §1
# [6] = Evaluated for Potassium ion content of Cerebrocortical slices in cat with addition of Triethylammonium Bicarbonate (TEAB) and at a compound concentration of 1 X 10E-5 M.; format: functional, Felis catus; how it was run: as §1
# Felis catus [7] = species: Felis catus; assay: In vitro inhibition of tissue swelling of Cerebrocortical slices from cat with addition of Triethylammonium Bicarbonate (TEAB) and at a compound concentration of 1 X 10E-5 M.; format: functional; how it was run: as §1
# [8] = Evaluated for Potassium ion content of Cerebrocortical slices in cat with addition of Sodium Bicarbonate (NaHCO3) and at a compound concentration of 1 X 10E-5 M; format: functional, Felis catus; how it was run: as §1
# [9] = Compound at a concentration of 1 X 10E-5 M along with addition of Sodium Bicarbonate (NaHCO3) was tested for percent bicarbonate stimulated swelling of Cerebrocortical slices in cat (in vitro); format: functional, Felis catus; how it was run: as §1
# [10] = Distribution coefficient (D %) between octanol and buffer of pH 7.4; format: physicochemical; conditions: octanol/water
# [11] = Dissociation constant (pKa) (determined in 30% EtOH); format: physicochemical
# Rattus norvegicus [12] = species: Rattus norvegicus; assay: Relative salidiuretic efficacy was scored in Rat; moderate; format: functional, organism-based; conditions: Urine
# [13] = In vitro inhibition of tissue swelling of Cerebrocortical slices from cat with addition of Triethylammonium Bicarbonate (TEAB) at a compound concentration of 1 X 10E-5 M.; format: functional, Felis catus; how it was run: as §1
# [14] = Evaluated for Potassium ion content of Cerebrocortical slices in cat with addition of Sodium Bicarbonate (NaHCO3) at a compound concentration of 1 X 10E-5 M; format: functional, Felis catus; how it was run: as §1
# Felis catus [15] = species: Felis catus; assay: In vitro inhibition of HCO3- stimulated swelling in cat cerebrocortical tissue slice; format: functional; conditions: read-out: I 50; how it was run: as §1
# Felis catus [16] = species: Felis catus; assay: Evaluated for Potassium ion content of Cerebrocortical slices in cat with addition of Sodium Bicarbonate (NaHCO3) at a compound concentration of 1 X 10E-7 M..; format: functional; how it was run: as §1
# Rattus norvegicus [17] = species: Rattus norvegicus; assay: Relative salidiuretic efficacy was scored in Rat; marked; format: functional, organism-based; conditions: Urine
# Felis catus [18] = species: Felis catus; assay: Evaluated for Sodium ion content of Cerebrocortical slices in cat with addition of Sodium Bicarbonate (NaHCO3) at a compound concentration of 1 X 10E-5 M..; format: functional; how it was run: as §1
# Felis catus [19] = species: Felis catus; assay: Evaluated for chloride ion content of Cerebrocortical slices in cat with addition of Triethylammonium Bicarbonate (TEAB) at a compound concentration of 1 X 10E-5 M.; format: functional; how it was run: as §1
# [20] = Evaluated for Sodium ion content of Cerebrocortical slices in cat with addition of Triethylammonium Bicarbonate (TEAB) at a compound concentration of 1 X 10E-5 M.; format: functional, Felis catus; how it was run: as §1
# Canis familiaris [21] = species: Canis familiaris; assay: Relative salidiuretic efficacy was scored in dog; moderate; format: functional, organism-based; conditions: Canis lupus familiaris; Urine
# Felis catus [22] = species: Felis catus; assay: In vitro inhibition of tissue swelling of Cerebrocortical slices from cat with addition of Sodium Bicarbonate (NaHCO3) at a compound concentration of 1 X 10E-5 M..; format: functional; how it was run: as §1
# Felis catus [23] = species: Felis catus; assay: In vitro inhibition of tissue swelling of Cerebrocortical slices from cat with addition of Sodium Bicarbonate (NaHCO3) at a compound concentration of 1 X 10E-7 M; format: functional; how it was run: as §1
# [24] = Evaluated for chloride ion content of Cerebrocortical slices in cat with addition of Sodium Bicarbonate (NaHCO3) at a compound concentration of 1 X 10E-5 M..; format: functional, Felis catus; how it was run: as §1
# Pan troglodytes [25] = species: Pan troglodytes; assay: Relative salidiuretic efficacy was scored in chimpanzee; marked; format: functional, organism-based; conditions: Urine
# Felis catus [26] = species: Felis catus; assay: Evaluated for Potassium ion content of Cerebrocortical slices in cat with addition of Triethylammonium Bicarbonate (TEAB) at a compound concentration of 1 X 10E-5 M.; format: functional; how it was run: as §1
# Felis catus [27] = assay: Mortality of animals recorded as the number of animals dead out of the total animals (16) taken for the study at dose 5 mg/kg; format: functional
# How it was run: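 Adult conditioned cats (2.5–4 kg) under iv methohexital (13.25 mg/kg, plus 2.75 mg/kg if needed) received machine-induced acceleration/deceleration head injury. Forty min later they were paralysed with gallamine and ventilated with 6% O2/94% N2 for 60 min (arterial pO2 23 ± 1 torr). Drug was given iv 20 min post-injury, before hypoxemia. Mortality was scored as dead/total, chi-square tested.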
# Canis familiaris [28] = species: Canis familiaris; assay: Relative salidiuretic efficacy was scored in dog; Marginal; format: functional, organism-based; conditions: Canis lupus familiaris; Urine
# Pan troglodytes [29] = species: Pan troglodytes; assay: Relative salidiuretic efficacy was scored in chimpanzee; Marginal; format: functional, organism-based; conditions: Urine
# Rattus norvegicus [30] = species: Rattus norvegicus; assay: Relative salidiuretic efficacy was scored in Rat; Marginal; format: functional, organism-based; conditions: Urine
smiles,measurement,setting,value
C[C@@]1(C2CCCC2)Cc2cc(OCC(=O)O)c(Cl)c(Cl)c2C1=O,Tissue swelling,Felis catus [1],266 µL/g
same,IC50,Felis catus [2],> 10 µM
same,Relative salidiuretic activity,Pan troglodytes [3],marked
same,Relative salidiuretic activity,Canis familiaris [4],marked
same,Activity,Felis catus [5],104.6 µM/g
same,Activity,[6],93.6 µM/g
same,Activity,Felis catus [7],279 µM/g
same,Activity,[8],96.4 µM/g
same,Activity,[9],100
same,Distribution,[10],90%
same,pKa,[11],3.9
same,Relative salidiuretic activity,Rattus norvegicus [12],marked
C[C@]1(C2CCCC2)Cc2cc(OCC(=O)O)c(Cl)c(Cl)c2C1=O,Tissue swelling,[13],156 µM/g
same,Activity,[14],92.4 µM/g
same,IC50,Felis catus [15],0.1 µM
same,Activity,Felis catus [16],98.4 µM/g
same,Relative salidiuretic activity,Rattus norvegicus [17],marked
same,Activity,Felis catus [18],101.8 µM/g
same,Activity,Felis catus [19],84.1 µM/g
same,Activity,[20],100.9 µM/g
same,Relative salidiuretic activity,Canis familiaris [21],marked
same,Tissue swelling,Felis catus [22],157 µL/g
same,Tissue swelling,Felis catus [23],232 µL/g
same,Activity,[24],89 µM/g
same,Relative salidiuretic activity,Pan troglodytes [25],marked
same,Distribution,[10],90%
same,pKa,[11],3.9
same,Activity,Felis catus [26],95.9 µM/g
CC1(C2CCCC2)Cc2cc(OCCCC(=O)O)c(Cl)c(Cl)c2C1=O (racemic),IC50,Felis catus [15],0.02 µM
same,Mortality,Felis catus [27],4
same,Relative salidiuretic activity,Canis familiaris [28],inactive
same,Relative salidiuretic activity,Pan troglodytes [29],inactive
same,Relative salidiuretic activity,Rattus norvegicus [30],inactive
same,Distribution,[10],99%
same,pKa,[11],5.7

# — ChEMBL document CHEMBL1122058, “Agents for the treatment of brain injury. 1. (Aryloxy)alkanoic acids” (J Med Chem, 1982)
